Measurements: ChEMBL document CHEMBL4673245, “Discovery of AZD9833, a Potent and Orally Bioavailable Selective Estrogen Receptor Degrader and Antagonist” (J Med Chem, 2020)
pIC50: −log10 of the molar value.

Experiments:
[1] = biological target: T1, Estrogen receptor (Homo sapiens) (UniProt P03372); experiment: Induction of ERalpha degradation in human MCF7 cells assessed as decrease in ER-alpha level at 0.1 uM by Western blot analysis relative to fulvestrant; format: cell-based; set-up: scale not given: the % may be the effect or the level left
T1 sequence (whole entry): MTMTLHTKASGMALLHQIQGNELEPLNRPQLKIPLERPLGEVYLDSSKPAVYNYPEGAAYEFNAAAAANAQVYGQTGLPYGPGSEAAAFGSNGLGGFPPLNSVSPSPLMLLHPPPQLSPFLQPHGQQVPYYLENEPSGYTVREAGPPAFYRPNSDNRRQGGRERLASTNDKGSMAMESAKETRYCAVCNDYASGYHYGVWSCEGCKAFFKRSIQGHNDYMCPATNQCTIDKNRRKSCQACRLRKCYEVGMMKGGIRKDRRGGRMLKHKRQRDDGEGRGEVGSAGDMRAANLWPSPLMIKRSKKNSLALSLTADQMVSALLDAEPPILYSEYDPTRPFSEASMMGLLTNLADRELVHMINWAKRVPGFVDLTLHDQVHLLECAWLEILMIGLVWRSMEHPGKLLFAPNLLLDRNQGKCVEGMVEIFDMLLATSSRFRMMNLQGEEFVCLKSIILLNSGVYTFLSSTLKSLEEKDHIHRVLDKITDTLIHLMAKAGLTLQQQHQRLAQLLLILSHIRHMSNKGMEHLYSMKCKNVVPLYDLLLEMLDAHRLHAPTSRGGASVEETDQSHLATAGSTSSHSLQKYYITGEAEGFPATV

[2] = Intrinsic clearance in rat hepatocytes assessed per million cells; format: ADME, cell-based, Hepatocyte; conditions: read-out: CLH
Outline: (§1)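 Hepatocyte intrinsic clearance measured from DMSO stock in isolated hepatocytes diluted to 1x10⁶ cells/mL; rate expressed as µl/min/10⁶ cells.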

Estrogen receptor [3] = biological target: T2, Estrogen receptor (Homo sapiens, UniProt P03372); experiment: Displacement of fluormone ES2 green reagent from human GST-tagged ERalpha LBD (282 to 595 residues) expressed in baculovirus infected insect cells incubated for 1 hrs by TR-FRET Lanthascreen assay
T2 sequence (P03372 whole entry): T1 sequence (whole entry)

[4] = Fraction unbound in human plasma by equilibrium dialysis method; format: ADME, cell-free
Outline: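 Fraction unbound measured from DMSO stock by equilibrium dialysis in 10% human plasma.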

[5] = biological target: T1, Estrogen receptor (Homo sapiens); experiment: Induction of ERalpha degradation in human CAMA1 cells assessed as decrease in ER-alpha level at 0.1 uM by Western blot analysis relative to fulvestrant; format: cell-based; set-up: scale not given: the % may be the effect or the level left; conditions: CAMA-1
Outline: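 Western blot for ERα in MCF-7 and CAMA-1 cells after treatment at 0.1 µM. ER level is expressed as % degradation relative to fulvestrant, from a single experiment (n = 1).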

Estrogen receptor [6] = biological target: T2, Estrogen receptor; experiment: Induction of ERalpha degradation in human MCF7 cells assessed as decrease in ER-alpha level incubated for 18 to 24 hrs by Alexa fluor 488/Hoechst staining based immunofluorescence imaging analysis; format: cell-based
Outline: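 ER degradation in MCF-7 cells via cellular degradation assay; n ≥ 2, degradation also expressed as %Dmax relative to fulvestrant.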

[7] = biological target: T1, Estrogen receptor (Homo sapiens); experiment: Induction of ERalpha degradation in human MCF7 cells assessed as maximum degradation incubated for 18 to 24 hrs by Alexa fluor 488/Hoechst staining based immunofluorescence imaging analysis relative to fulvestrant; format: cell-based; conditions: time lower […], time upper […]
[8] = Lipophilicity, log D of the compound in buffer and octanol at pH 7.4 by shake flask method; format: physicochemical
Outline: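 logD at pH 7.4 by shake flask, buffer/octanol volume ratio 100:1.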

[9] = Intrinsic clearance in human hepatocytes assessed per million cells; format: ADME, cell-based, Hepatocyte; conditions: read-out: CLH; outline: as §1

Row | SMILES | Activity [1] [%] | hepatocyte CLint [2] [µL/min/1e6 cells] | pIC50 (Estrogen receptor [3]) | fraction unbound [4] | Activity [5] [%] | pIC50 (Estrogen receptor [6]) | Emax [7] [%] | logD [8] | hepatocyte CLint [9] [µL/min/1e6 cells]
1 | COc1cc(NC2CN(CCCF)C2)ccc1[C@@H]1c2ccc3[nH]ncc3c2C[C@@H](C)N1CC(C)(F)F | 80 | 15 | 8.60 | 0.043 | 101 | 10.40 | 98 |  | 
2 | CC1(C)Cc2c(ccc3[nH]ncc23)[C@@H](c2ccc(NC3CN(CCCF)C3)cn2)N1CC(F)(F)F |  | 296 |  | 0.14 |  |  | 95 |  | 
3 | CC1(C)Cc2c(ccc3[nH]ncc23)[C@@H](c2ccc(NC3CN(CCCF)C3)cn2)N1CC(F)F |  | 270 | 8.50 | 0.22 |  | 9.10 | 98 |  | 
4 | COc1cc(NC2CN(CCCF)C2)ccc1[C@@H]1c2ccc3[nH]ncc3c2C[C@@H](C)N1CC(F)F | 99 | 14 | 8.70 | 0.12 | 100 | 10.00 | 99 | 3.2 | 
5 | C[C@@H]1Cc2c(ccc3[nH]ncc23)[C@@H](c2ccc(NC3CN(CCCF)C3)cn2)N1CC1(F)CC1 | 90 | 24 | 8.20 | 0.26 | 102 | 9.20 | 96 |  | 
6 | C[C@@H]1Cc2c(ccc3[nH]ncc23)[C@@H](c2ccc(NCCNCCCF)cn2)N1CC1(F)CC1 |  | 22 | 8.00 |  |  | 9.00 | 93 | 2 | 
7 | C[C@@H]1Cc2c(ccc3[nH]ncc23)[C@@H](c2ccc(N(C)C3CN(CCCF)C3)cn2)N1CC(F)(F)F | 85 | 20 | 8.70 | 0.15 | 82 | 9.70 | 98 |  | 
8 | C[C@@H]1Cc2c(ccc3[nH]ncc23)[C@@H](c2ccc(NC3(C)CN(CCCF)C3)cn2)N1CC(F)(F)F |  | 35 | 8.10 |  |  | 8.50 | 82 | 3.2 | 
9 | COc1cc(OCCN2CC(CF)C2)ccc1[C@@H]1c2ccc3[nH]ncc3c2C[C@@H](C)N1CC1(F)COC1 | 79 | 42 | 8.40 | 0.25 | 75 | 9.60 | 95 | 2.7 | 
10 | C[C@@H]1Cc2c(ccc3[nH]ncc23)[C@@H](c2ccc(NC3CN(CCCF)C3)cn2)N1CC(F)F |  | 22 | 8.40 | 0.4 |  | 9.50 | 99 | 2.4 | 
11 | COc1cc(OC2CN(CCCF)C2)ccc1[C@@H]1c2ccc3[nH]ncc3c2C[C@@H](C)N1CC1(F)CC1 | 90 | 16 | 8.10 | 0.11 | 90 |  | 97 |  | 
12 | COc1cc(NC2CN(CCCF)C2)ccc1[C@@H]1c2ccc3[nH]ncc3c2C[C@@H](C)N1CC(C)(C)F | 86 | 8 | 8.20 | 0.14 | 89 | 9.70 | 96 |  | 
13 | C[C@@H]1Cc2c(ccc3[nH]ncc23)[C@@H](c2ccc(N(C)[C@H]3CCN(CCCF)C3)cn2)N1CC(F)(F)F |  | 34 | 7.40 | 0.057 |  | 9.10 | 87 | 3.5 | 
14 | C[C@@H]1Cc2c(ccc3[nH]ncc23)[C@@H](c2ccc(NC3CN(CCCF)C3)cn2)N1CC(C)(C)F |  | 26 |  | 0.1 |  |  | 96 |  | 
15 | COc1cc(NC2CN(CCCF)C2)ccc1[C@@H]1c2ccc3[nH]ncc3c2C[C@@H](C)N1CC(F)(F)F | 95 | 12 | 8.30 | 0.06 | 110 | 10.20 | 98 |  | 
16 | C[C@@H]1Cc2c(ccc3[nH]ncc23)[C@@H](c2ccc(O[C@H]3CCN(CCCF)C3)cn2)N1CC(F)(F)F |  | 44 | 8.70 | 0.15 |  | 9.40 | 98 | 3.2 | 
17 | COc1cc(OCCNCCCF)ccc1[C@@H]1c2ccc3[nH]ncc3c2C[C@@H](C)N1CC1(F)CC1 |  | 9 |  | 0.18 |  |  | 82 | 2.4 | 
18 | COc1cc(NC2CN(CCCF)C2)ccc1[C@@H]1c2ccc3[nH]ncc3c2C[C@@H](C)N1CC(F)(F)CO |  | 20 | 8.30 | 0.23 |  | 9.70 | 98 |  | 
19 | C[C@@H]1Cc2c(ccc3[nH]ncc23)[C@@H](c2ccc(NCCNCCCF)cn2)N1CC(F)(F)F |  | 22 | 8.30 | 0.16 |  | 9.20 | 94 | 2.7 | 
20 | C[C@@H]1Cc2c(ccc3[nH]ncc23)[C@@H](c2ccc(NC3CN(CCCF)C3)cn2)N1CC(C)(F)F |  | 49 |  | 0.24 |  |  |  |  | 
21 | COc1cc(OCCN2CC(CF)C2)ccc1[C@@H]1c2ccc3[nH]ncc3c2C[C@@H](C)N1CC(C)C | 94 | 9 | 8.10 | 0.52 | 74 |  | 98 |  | 3
22 | C[C@@H]1Cc2c(ccc3[nH]ncc23)[C@@H](c2ccc(NC3CN(CCCF)C3)cn2)N1CC(F)(F)CO | 104 | 16 | 8.20 | 0.64 | 105 | 9.30 | 99 |  | 
